MrgX1 ag: agonists of human MrgX1 receptor, primary screen, HEK293 cells, Fluo-4 calcium flux | Mas-related G-protein coupled receptor member X1 (Homo sapiens), Q96LB2 | Fluo-4 calcium fluorescence, agonist mode; hits give high values | B-score at 10 µM | 0.44% of 310,000 active;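 active = calcium response B-score plate-corrected fluorescence ratio at least 3 library SD, with starting fluorescence B-score inside 5 SD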
Target sequence (Q96LB2 whole entry, looked up): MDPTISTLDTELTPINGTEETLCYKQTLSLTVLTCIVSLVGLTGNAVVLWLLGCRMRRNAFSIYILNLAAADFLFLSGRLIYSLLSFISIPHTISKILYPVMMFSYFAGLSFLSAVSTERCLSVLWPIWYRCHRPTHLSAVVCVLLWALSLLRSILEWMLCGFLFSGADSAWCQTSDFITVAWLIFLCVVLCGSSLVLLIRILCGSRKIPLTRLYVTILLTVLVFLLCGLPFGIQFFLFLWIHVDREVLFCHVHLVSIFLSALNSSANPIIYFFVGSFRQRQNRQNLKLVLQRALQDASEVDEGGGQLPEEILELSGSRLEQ
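Material – MrgX1-expressing HEK293 cells · Input – 15,000 cells seeded per well · Dosing – compound as first of three additions · Times – overnight seeding, then 1 h dark dye loading · Measured by – kinetic Fluo-4 NW fluorescence of intracellular calcium · Read-out – B-scored fluorescence response ratio · Benchmarks – positive and negative control wells on each plate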
MrgX1 antagonist: antagonists of human MrgX1 receptor, primary screen, HEK293 cells, Fluo-4 calcium flux; BAM8-22 antagonism; hits give low values; Mas-related G-protein coupled receptor member X1 (Homo sapiens), Q96LB2; B-score at 10 µM; 1.3% of 310,000 active;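 active = calcium-response B-score plate-corrected more than 3 library SD below zero, starting fluorescence within 5 deviations, no agonist response on first addition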;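 also: peak minus trough fluorescence over baseline after final BAM8-22 challenge near maximal dose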
RGS4 act: RGS4 potentiators or activators, primary screen, cell-based, HEK293 M3R inducible RGS4, calcium flux; carbachol calcium flux Fluo4; hits give low values; B-score at 10 µM; 0.92% of 310,000 active;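 active = B-score of the integrated calcium signal more than 4 SD below the library mean, with starting fluorescence not abnormally high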;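 also: negative B-score means reduced calcium response which marks RGS4 activation or potentiation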
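Material: Inducible-RGS4 HEK293 cells carrying M3 receptor; also added: carbachol at ECmax as muscarinic agonist stimulus; incubation: compound preincubation 20 min at room temperature before agonist; signal: Fluo4-AM (2 µM) calcium-flux fluorescence, kinetic read; measure: integrated calcium ratio converted to B score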
MrgX1 PAM: positive allosteric modulators of MrgX1, primary screen, HEK293 cells, Fluo-4 calcium flux. Mas-related G-protein coupled receptor member X1 (Homo sapiens), Q96LB2. FDSS; hits give high values. B-score at 10 µM. 0.63% of 310,000 active;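 active = plate-corrected calcium response at least 3 library SD above typical, normal starting fluorescence, not activating the receptor alone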;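 also: compound read alongside a low EC10 to EC30 dose of BAM8-22 agonist; peak minus trough fluorescence over baseline measured at the second addition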
RGS4 inh: RGS4 inhibitors, primary screen, cell-based, HEK293 M3R inducible RGS4, calcium flux. Regulator of G-protein signaling 4 (Homo sapiens), P49798. Fluo-4 calcium flux; hits give high values; triggered by carbachol at its EC20. B-score at 10 µM. 0.45% of 310,000 active. AID 463165, 2010;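 active = B-score, a plate-corrected calcium signal, over three deviations above library mean, with baseline fluorescence within five deviations of library mean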;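 also: RGS4 expression induced by doxycycline in cells with stable M3 receptor; B-score is computed from the integrated fluorescence ratio over baseline after carbachol; higher B-score means a larger calcium signal and so more RGS4 inhibition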
Target sequence (P49798 whole entry, looked up): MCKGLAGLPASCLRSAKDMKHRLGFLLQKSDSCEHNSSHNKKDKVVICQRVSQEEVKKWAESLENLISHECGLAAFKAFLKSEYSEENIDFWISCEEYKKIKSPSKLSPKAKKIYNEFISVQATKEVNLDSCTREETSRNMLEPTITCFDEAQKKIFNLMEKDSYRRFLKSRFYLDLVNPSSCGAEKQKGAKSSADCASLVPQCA
RGS4 block valid: enhanced carbachol calcium response, M3R/RGS4 cells, RGS4 inhibitor project, cell-based, validation screen, HEK293 M3R/RGS4, calcium flux. AID 492999, 2010. calcium response, % at 10 µM. 65% of 1,700 active. shares compounds with RGS4 inh. carbachol calcium Fluo-4 fluorescence; carbachol added at its EC20; 0 = buffer wells, 100 = carbachol control;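 active = duplicate-averaged calcium response above the buffer-only control mean plus 5 SD of those controls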;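 also: integrated fluorescence ratio F max minus min over baseline F0; higher response in RGS4-induced cells means RGS4 inhibition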
RGS4 uninduced: carbachol calcium response in non-induced M3R cells, confirmation, counter-screen for RGS4 inhibitor project, cell-based, HEK293 M3R; shares compounds with RGS4 inh; carbachol calcium Fluo-4; submaximal (EC20) carbachol stimulus; buffer wells 0%, carbachol control wells 100%; activity (percent), % at 10 µM; 20% of 1,900 active; call rule not given here;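 also: RGS4 induction absent so cells express M3R without RGS4; higher means more calcium signal and flags a non-specific hit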
M3R basal Ca ctr: second RGS4 inhibitor counter-screen in uninduced cells lacking carbachol | 22% of 1,900 active | shares compounds with RGS4 inh | calcium response (agonist-mode artifact), % at 10 µM | HEK293 M3R/RGS4 non-induced, Fluo-4 calcium, no carbachol; normalised: buffer wells 0%, carbachol wells 100%;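 active = duplicate-averaged calcium rise in uninduced cells above buffer wells' mean plus 5 SD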
A number is an active result. This is a sample that favours compounds with a hit; in the whole collection about 3.5% have one here.

What do the screens show for `COc1ccc(Nc2nc(N)nc(CSc3nnc(C)s3)n2)cc1`?
MrgX1 ag: inactive; MrgX1 antagonist: inactive; RGS4 act: inactive; MrgX1 PAM: inactive; RGS4 inh: inactive; RGS4 block valid: inactive; RGS4 uninduced: inactive; M3R basal Ca ctr: inactive

What do the screens show for `Cc1noc(NS(=O)(=O)c2ccc(N/C=C\C(=O)c3cccc4ccccc34)cc2)c1C`?
MrgX1 ag: inactive; MrgX1 antagonist: inactive; RGS4 act: inactive; MrgX1 PAM: inactive; RGS4 inh: 5.9; RGS4 block valid: inactive; RGS4 uninduced: inactive; M3R basal Ca ctr: inactive

Results for COc1ccc(S(=O)(=O)N2CCC3(CC2)OCCN3S(=O)(=O)c2ccccc2)cc1OC ?
MrgX1 ag: inactive; MrgX1 antagonist: inactive; RGS4 act: inactive; MrgX1 PAM: inactive; RGS4 inh: inactive

What do the screens show for `Cc1cc(C(=O)CN2C(=O)NC(c3ccccc3)(c3ccccc3)C2=O)c(C)n1Cc1ccco1`?
MrgX1 ag: inactive; MrgX1 antagonist: inactive; RGS4 act: inactive; MrgX1 PAM: inactive; RGS4 inh: 7.5; RGS4 block valid: 17%; RGS4 uninduced: inactive; M3R basal Ca ctr: inactive

What do the screens show for `Cc1ccc(S(=O)(=O)/N=C(/Sc2ccccc2C(=O)O)c2ccccc2)cc1`?
MrgX1 ag: inactive; MrgX1 antagonist: inactive; RGS4 act: inactive; MrgX1 PAM: inactive; RGS4 inh: inactive

Results for COc1cccc(CN(C(=O)COc2ccc(Cl)cc2)C2CCS(=O)(=O)C2)c1 (stereo not given) ?
MrgX1 ag: inactive; MrgX1 antagonist: inactive; RGS4 act: inactive; MrgX1 PAM: inactive; RGS4 inh: inactive

Results for Cc1ccnc(SCc2ccc(C(=O)O)cc2)n1 ?
MrgX1 ag: inactive; MrgX1 antagonist: inactive; RGS4 act: inactive; MrgX1 PAM: inactive; RGS4 inh: inactive

What do the screens show for `CC(C)C(NC(=O)/C(=C/c1ccco1)NC(=O)c1ccc(Br)o1)C(=O)O` (stereo not given)?
MrgX1 ag: inactive; MrgX1 antagonist: inactive; RGS4 act: inactive; MrgX1 PAM: inactive; RGS4 inh: inactive

How did Cc1cccc(N(Cc2cc3ccc(C)cc3[nH]c2=O)C(=O)c2ccco2)c1 do in these assays?
MrgX1 ag: inactive; MrgX1 antagonist: inactive; RGS4 act: inactive; MrgX1 PAM: inactive; RGS4 inh: inactive; RGS4 uninduced: inactive; M3R basal Ca ctr: inactive

What do the screens show for `COc1ccc(Nc2cc(Cl)nc(N)n2)cc1OC`?
MrgX1 ag: inactive; MrgX1 antagonist: inactive; RGS4 act: inactive; MrgX1 PAM: inactive; RGS4 inh: 6.1; RGS4 block valid: 6.0%; RGS4 uninduced: inactive; M3R basal Ca ctr: inactive

Results for O=C(Nc1cccc(Cl)c1)NC1CC2CCC1C2 (stereo not given) ?
MrgX1 ag: inactive; MrgX1 antagonist: inactive; RGS4 act: inactive; MrgX1 PAM: inactive; RGS4 inh: inactive

What do the screens show for `CCOC(=O)C1CCCN(CC(=O)Nc2nc(-c3ccccc3)cs2)C1` (stereo not given)?
MrgX1 ag: inactive; MrgX1 antagonist: inactive; RGS4 act: inactive; MrgX1 PAM: inactive; RGS4 inh: inactive

What do the screens show for `CCOc1cccc(-c2nc3c(s2)CCc2onc(-c4cccc([N+](=O)[O-])c4)c2-3)c1`?
MrgX1 ag: inactive; MrgX1 antagonist: inactive; RGS4 act: inactive; MrgX1 PAM: inactive; RGS4 inh: inactive

How did OC(CNCC(c1ccc(Cl)cc1Cl)c1c[nH]c2ccccc12)c1ccccc1 (stereo not given) do in these assays?
MrgX1 ag: inactive; MrgX1 antagonist: inactive; RGS4 act: inactive; MrgX1 PAM: inactive; RGS4 inh: 4.91; RGS4 block valid: 17.0%; RGS4 uninduced: inactive; M3R basal Ca ctr: 14.0%

What do the screens show for `O=C(Nc1nc(-c2cccs2)c(-c2ccccc2)s1)c1ccco1`?
MrgX1 ag: inactive; MrgX1 antagonist: inactive; RGS4 act: inactive; MrgX1 PAM: inactive; RGS4 inh: 14; RGS4 block valid: 43%; RGS4 uninduced: 52%; M3R basal Ca ctr: inactive

What do the screens show for `CC(C)(C)C1CCc2nc(NC(=O)Cc3cn4ccsc4n3)sc2C1` (stereo not given)?
MrgX1 ag: inactive; MrgX1 antagonist: inactive; RGS4 act: inactive; MrgX1 PAM: inactive; RGS4 inh: 7.1; RGS4 block valid: 16%; RGS4 uninduced: inactive; M3R basal Ca ctr: inactive

What do the screens show for `CCOc1ccc(-n2ccc(=O)c(C(=O)O)n2)cc1`?
MrgX1 ag: inactive; MrgX1 antagonist: inactive; RGS4 act: inactive; MrgX1 PAM: inactive; RGS4 inh: inactive

How did COC(=O)CSc1[nH]c2ccc(F)cc2c1[N+](=O)[O-] do in these assays?
MrgX1 ag: inactive; MrgX1 antagonist: inactive; RGS4 act: inactive; MrgX1 PAM: inactive; RGS4 inh: 19; RGS4 block valid: 34%; RGS4 uninduced: inactive; M3R basal Ca ctr: inactive

Results for O=C1/C(=C/c2ccncc2)CCC/C1=C\c1ccncc1 ?
RGS4 act: inactive; RGS4 inh: 24; RGS4 block valid: 107%; RGS4 uninduced: inactive; M3R basal Ca ctr: inactive

Results for COc1ccccc1/C=N/OCC(=O)NCc1ccc2c(c1)OCO2 ?
MrgX1 ag: inactive; MrgX1 antagonist: inactive; RGS4 act: inactive; MrgX1 PAM: inactive; RGS4 inh: inactive

What do the screens show for `NC[C@@H]1O[C@H](C23CC4CC(CC(C4)C2)C3)Cc2c1ccc(O)c2O`?
MrgX1 ag: inactive; MrgX1 antagonist: inactive; RGS4 act: inactive; MrgX1 PAM: inactive; RGS4 inh: 10; RGS4 block valid: 10%; RGS4 uninduced: inactive; M3R basal Ca ctr: inactive

What do the screens show for `Cc1ccc(CS/C(Nc2ccccc2C)=C(\C#N)C(N)=O)c(C)c1`?
MrgX1 ag: inactive; MrgX1 antagonist: inactive; RGS4 act: inactive; MrgX1 PAM: inactive; RGS4 inh: inactive

How did O=Nc1c(O)n(Cc2ccc(Cl)c(Cl)c2)c2ccccc12 do in these assays?
MrgX1 ag: inactive; MrgX1 antagonist: inactive; RGS4 act: inactive; MrgX1 PAM: inactive; RGS4 inh: 15; RGS4 block valid: 16%; RGS4 uninduced: 39%; M3R basal Ca ctr: inactive
